Assays:
[1] = tested on: A549 lung adenocarcinoma epithelial cells; experiment: Flow cytometry binding to A549; assay type: cell-based, human
In short: (§1)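 Cells were grown 48 h, trypsinized and washed in PBS with 10% FBS. 1.0 × 10^6 cells in 200 μL antibody solution, 2 h on ice. FITC-labelled anti-mouse IgG 1 h on ice, then three washes and resuspension in PBS/10% FBS. Analysed by flow cytometry; histograms overlaid on isotype control antibody.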

[2] = tested on: 184A1 mammary epithelial cells; experiment: Flow cytometry binding to 184A1; assay type: cell-based, human
In short: as §1

[3] = tested on: MUC1 glycopeptides PDT*R-Tn-20-, 40-, 60-, 100-mer and PDT*R-STn-20-, 40-, 60-, 100-mer; assay type: binding; details: ELISA signals with 20-, 60- and 100-mer glycopeptides
In short: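 Streptavidin (10 μg/mL in 50 mM Tris–HCl, pH 7.5) coated overnight at 4 °C; blocked 2 h at RT. Biotinylated Tn- or STn-glycopeptides (20-, 40-, 60-, 100-mer) captured overnight at 4 °C. Antibody overnight at 4 °C, HRP-anti-mouse IgG 2 h at RT. TMB 30 min, H2SO4 stop, A450. Antibody concentration set separately for each antibody.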

[4] = tested on: T-47D breast cancer cells; experiment: Flow cytometry binding to T-47D; assay type: cell-based, human
In short: as §1

[5] = tested on: H292 mucoepidermoid carcinoma cells; experiment: Flow cytometry binding to H292; assay type: cell-based, human
In short: as §1

[6] = tested on: Calu-3 lung adenocarcinoma cells; experiment: Flow cytometry binding to Calu-3; assay type: cell-based, human
In short: as §1

B1: PankoMab: anti-MUC1 antibody (Glycotope, Germany), established using desialylated MUC1 as the immunogen (antibody, chains of the INN, looked up, V domains shown)
VH: EVQLVESGGGLVQPGGSMRLSCVASGFPFSNYWMNWVRQAPGKGLEWVGEIRLKSNNYTTHYAESVKGRFTISRDDSKNSLYLQMNSLKTEDTAVYYCTRHYYFDYWGQGTLVTVSS
VL: DIVMTQSPLSNPVTPGEPASISCRSSKSLLHSNGITYFFWYLQKPGQSPQLLIYQMSNLASGVPDRFSGSGSGTDFTLRISRVEAEDVGVYYCAQNLELPPTFGQGTKVEIK
With B1 the “Binding to A549 (in words)” value [1] was “hardly bound”, the “Binding to 184A1 (in words)” value [2] was “hardly bound” and the “Tandem-repeat dependence of binding” value [3] was “tandem-repeat-dependent manner”. For the same molecule, the “Binding to T-47D (in words)” value [4] was “bound only to T-47D”, the “Binding to H292 (in words)” value [5] was “hardly bound” and the “Binding to Calu-3 (in words)” value [6] was “hardly bound”.
